From ChEMBL document CHEMBL2429848, “Proanthocyanidins from Spenceria ramalana and their effects on AGE formation in vitro and hyaloid-retinal vessel dilation in larval zebrafish in vivo” (J Nat Prod, 2013)
Activity calls are given as the source filed them. The calls are words filed in the database; no cut-off is given here.

What was measured:
[1] = Antiglycation activity assessed as inhibition of advanced glycation end product formation after 7 days by spectrofluorometric analysis; assay type: physicochemical
Method in brief: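 Bovine serum albumin (10 mg/mL) in 50 mM phosphate buffer pH 7.4 with 0.02% sodium azide was mixed with 0.2 M fructose/glucose solution and serially diluted compound, with aminoguanidine as positive control. Samples were incubated 7 days at 37 °C and fluorescence read at ex 350/em 450 nm, in triplicate. IC50 came from least-squares regression of log concentration against remaining activity.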

[2] = organism: Danio rerio; assay: Antidiabetic retinopathic activity in zebrafish flk:EGFP transgenic embryo assessed as reduction of high glucose-induced dilation of hyaloidretinal vessels at 10 to 20 uM treated 1 day post fertilization to 6 days post fertilization; assay type: functional, organism-based
Method in brief: (§1)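 flk:EGFP transgenic embryos, five per well, were kept from 1 dpf in egg water with 30 mM glucose plus compound (10 or 20 μM) until 6 dpf. They were then fixed in 4% PFA, and lenses were isolated with the optic disc up and imaged by fluorescence. Diameters were taken in 3–4 main branches up to the first sub-branch. Percentage inhibition = [1 − (Tn − Cav)/(HGav − Cav)] × 100, from three independent experiments.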

[3] = organism: Danio rerio; assay: Antidiabetic retinopathic activity in zebrafish flk:EGFP transgenic embryo assessed as reduction of high glucose-induced dilation of hyaloidretinal vessels at 20 uM treated 1 day postfertilization to 6 days postfertilization relative to control; assay type: functional; parameters: scale not given: the % may be the effect or the level left; method in brief: as §1
[4] = organism: Danio rerio; assay: Antidiabetic retinopathic activity in zebrafish flk:EGFP transgenic embryo assessed as reduction of high glucose-induced dilation of hyaloidretinal vessels at 10 uM treated 1 day postfertilization to 6 days postfertilization relative to control; assay type: functional; parameters: scale not given: the % may be the effect or the level left; method in brief: as §1
[5] = organism: Danio rerio; assay: Toxicity in zebrafish flk:EGFP transgenic embryo at 10 to 20 uM treated 1 day post fertilization to 6 days post fertilization; assay type: organism-based; details: in vivo

Structure (SMILES)	IC50 [1] [µM]	Activity [2]	Activity [3] [%]	Activity [4] [%]	Activity [5]
O=C(O[C@@H]1Cc2c(O)cc(O)cc2O[C@@H]1c1ccc(O)c(O)c1)c1cc(O)c(O)c(O)c1 [EPICATECHIN GALLATE]	15.1				
Oc1ccc([C@@H]2Oc3c(c(O)cc4c3[C@@H]3c5c(O)cc(O)cc5O[C@](c5ccc(O)cc5)(O4)[C@H]3O)C[C@H]2O)cc1	34.7	Active			
Oc1ccc([C@@H]2Oc3c(c(O)cc4c3[C@@H]3c5c(O)cc6c(c5O[C@](c5ccc(O)c(O)c5)(O4)[C@H]3O)[C@@H]3c4c(O)cc(O)cc4O[C@](c4ccc(O)cc4)(O6)[C@H]3O)C[C@H]2O)cc1	17.4		164.1	157.7	Non-toxic
Oc1ccc([C@@]23Oc4cc(O)cc(O)c4[C@@H](c4c(cc(O)c5c4O[C@H](c4ccc(O)c(O)c4)[C@@H](O)C5)O2)[C@@H]3O)cc1	14.1		104		
N=C(N)NN [PIMAGEDINE]	966				
Oc1cc(O)c2c(c1)O[C@H](c1ccc(O)c(O)c1)[C@H](O)C2 [(-)-EPICATECHIN]	13.6				
Oc1ccc([C@H]2Oc3c(c(O)cc4c3[C@@H]3c5c(O)cc(O)cc5O[C@](c5ccc(O)cc5)(O4)[C@H]3O)C[C@@H]2O)cc1	33.5	Active			
OC[C@H]1O[C@@H](O[C@@H]2Cc3c(O)cc4c(c3O[C@H]2c2ccc(O)cc2)[C@@H]2c3c(O)cc(O)cc3O[C@](c3ccc(O)cc3)(O4)[C@H]2O)[C@H](O)[C@@H](O)[C@@H]1O	32.1	Active			
Oc1ccc([C@@H]2Oc3c(c(O)cc4c3[C@@H]3c5c(O)cc6c(c5O[C@](c5ccc(O)cc5)(O4)[C@H]3O)[C@@H]3c4c(O)cc(O)cc4O[C@](c4ccc(O)cc4)(O6)[C@H]3O)C[C@H]2O)cc1	39.8	Active			
